Source: PubChem
SUMO1 PPI mod: SUMO1-SIM interaction modulation | SUMO1 binding to a labelled peptide, TR-FRET, 1 h | 360,000 tested, 0.33% active | inhibition, % at 20 µM; in the data active = inhibition above about 37%
Scp-1 inhibitor: Scp-1 (human) phosphatase inhibition. inhibition, % at 20 µM. AID 493091. Q9GZU7. Recombinant Scp1, phosphopeptide, malachite green phosphate absorbance. 340,000 tested, 0.88% active;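 active = inhibition above about 50% at 20 µM, limit read from the data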;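 also: plate controls were DMSO wells with enzyme for no effect and wells lacking enzyme for full effect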
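Test system: SCP-1 phosphatase catalytic domain, residues 76-261 | Compound dosing: One concentration, 20 µM, with 1.0% DMSO | Schedule: 45 min room-temperature reaction, 5 min colour, 30 min stabiliser | Detection: Absorbance at 630 nm | Read-out basis: % inhibition of SCP-1 phosphate liberation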
DNMT1 inh: inhibitors of human DNMT1; DNMT1 molecular beacon, Hinp1I cleavage, fluorescence; inhibition (reported as % activation of signal), % at 10 µM; 360,000 tested, 0.83% active; P26358; in the data active = inhibition above about 50%
Target sequence (P26358 504-1616 limits assumed): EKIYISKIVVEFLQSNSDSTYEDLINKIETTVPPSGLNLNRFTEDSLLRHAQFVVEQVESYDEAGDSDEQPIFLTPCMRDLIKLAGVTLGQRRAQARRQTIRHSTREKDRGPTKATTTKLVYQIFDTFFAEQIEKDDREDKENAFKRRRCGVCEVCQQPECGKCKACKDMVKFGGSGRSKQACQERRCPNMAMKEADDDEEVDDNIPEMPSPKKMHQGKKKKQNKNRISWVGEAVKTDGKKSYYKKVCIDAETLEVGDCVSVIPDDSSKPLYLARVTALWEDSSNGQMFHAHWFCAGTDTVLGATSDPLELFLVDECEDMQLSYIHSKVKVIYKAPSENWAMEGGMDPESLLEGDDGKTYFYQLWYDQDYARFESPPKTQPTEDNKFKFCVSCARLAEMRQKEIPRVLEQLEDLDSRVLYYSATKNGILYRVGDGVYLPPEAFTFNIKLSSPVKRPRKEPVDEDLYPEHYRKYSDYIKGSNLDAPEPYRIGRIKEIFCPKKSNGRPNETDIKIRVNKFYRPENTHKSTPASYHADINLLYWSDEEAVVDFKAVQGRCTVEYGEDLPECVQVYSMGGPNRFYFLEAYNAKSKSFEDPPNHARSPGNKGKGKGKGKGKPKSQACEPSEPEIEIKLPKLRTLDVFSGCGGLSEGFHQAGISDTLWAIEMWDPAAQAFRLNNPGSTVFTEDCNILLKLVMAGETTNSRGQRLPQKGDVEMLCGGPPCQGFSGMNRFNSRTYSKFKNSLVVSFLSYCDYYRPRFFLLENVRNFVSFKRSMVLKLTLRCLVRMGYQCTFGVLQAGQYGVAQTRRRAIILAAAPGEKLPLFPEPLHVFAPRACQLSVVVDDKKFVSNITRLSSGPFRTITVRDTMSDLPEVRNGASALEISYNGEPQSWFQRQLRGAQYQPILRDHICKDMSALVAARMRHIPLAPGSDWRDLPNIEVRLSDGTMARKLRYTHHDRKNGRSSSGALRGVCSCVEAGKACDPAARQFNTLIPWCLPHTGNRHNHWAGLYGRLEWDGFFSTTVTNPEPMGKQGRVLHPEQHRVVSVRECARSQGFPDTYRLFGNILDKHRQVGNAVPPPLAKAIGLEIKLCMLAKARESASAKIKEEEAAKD
NadD inh: inhibitors of Staphylococcus aureus NadD; purified NadD enzyme, colorimetric absorbance read-out; inhibition, % at 20 µM; 360,000 tested, 0.78% active; in the data active = inhibition above about 26%
STEP block: inhibitors of human striatal-enriched phosphatase STEP; P54829; recombinant STEP, OMFP fluorogenic substrate, fluorescence; inhibition, % at 20 µM; 360,000 tested, 0.25% active; AID 588621;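 active = inhibition at 20 µM, scaled per plate between control wells, above about 37%, limit read from the data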;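 also: 0% = DMSO with enzyme and substrate and 100% = substrate only without enzyme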
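System: isolated STEP enzyme; schedule: 20 min enzyme reaction at room temperature, protected from light; medium: Bis-Tris buffer pH 6.0, 2.5 mM DTT, 0.005% Tween 20; signal: fluorescence, 480/540 nm; dosing: single compound dose of 20 µM, 1% DMSO final; also added: OMFP substrate, 25 µM final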
LMPTP block: blocks human LMPTP phosphatase; P24666; recombinant LMPTP-A, OMFP fluorogenic substrate, fluorescence intensity; inhibition, % at 20 µM; 360,000 tested, 0.22% active; AID 651560;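 active = compounds that cut the enzyme signal by at least half of the control window in the single-dose screen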;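 also: plate controls were DMSO wells with enzyme plus substrate for no effect and substrate without enzyme for full effect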
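Material: LMPTP-A; amount: 0.625 nM enzyme; doses: single 20 µM dose; times: reaction 50 min, room temperature, dark; technique: fluorescence intensity of OMFP turnover product; benchmarks: no-enzyme and uninhibited controls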
Scp-1 conf: confirmation of human Scp-1 phosphatase inhibitors. shares compounds with Scp-1 inhibitor. recombinant SCP-1 catalytic domain, phosphate release, malachite green absorbance. inhibition, % at 20 µM. 2,500 tested, 61% active;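 also: plate controls were DMSO with enzyme for no effect and buffer wells lacking enzyme for full effect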
MG interference: counter-screen for Scp-1 inhibitors: colorimetric interference; shares compounds with Scp-1 inhibitor; Colorimetric interference counterscreen, malachite green absorbance 630 nm; apparent inhibition (interference), % at 20 µM; 2,500 tested, under 10 active;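 also: compounds added after enzyme reaction finished so only phosphate colour detection is probed; plate controls were DMSO wells with completed Scp-1 reaction for no effect and substrate wells lacking enzyme for full effect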
Scp1 DSF: binds human Scp-1, shifting its melting temperature. shares compounds with Scp-1 inhibitor. Recombinant SCP1, Sypro Orange thermal shift Tm. thermal shift relative to vanadate control, % at 40 µM. 1,500 tested, 25% active;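 active = substances whose mean melting-temperature shift, as a percentage of the reference inhibitor's shift, reaches about 5.3%, limit read from the data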;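 also: 0% = Tm of DMSO wells and 100% = Tm with sodium orthovanadate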
Beacon interf DR: beacon fluorescence artifact, dose response counter-screen | 200 tested, under 10 active | IC50, µM | shares compounds with DNMT1 inh | molecular beacon fluorescence, spectral interference counter-screen; call rule not given here
DNMT1 inh conf: DNMT1 inhibition confirmation, single concentration. shares compounds with DNMT1 inh. DNMT1 molecular beacon HinP1I cleavage, fluorescence. inhibition, % at 10 µM. 2,300 tested, 8% active. AID 602385;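 active = average inhibition of at least 30% in the single-concentration confirmation test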
DNMT1 interf: counter-screen for DNMT1 inhibitors: spectral interference | DNMT1 molecular beacon spectral interference counterscreen, fluorescence 485/520 | 2,300 tested, 1% active | activation (fluorescence interference), % at 10 µM | shares compounds with DNMT1 inh;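 active = activation of at least 30% at 10 µM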;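 also: DNMT1 catalytic domain with a HinP1I cleavage step and a FAM/dabcyl DNA beacon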
STEP conf: confirmation of human STEP phosphatase inhibitors; shares compounds with STEP block; recombinant STEP, OMFP fluorogenic substrate, fluorescence; inhibition, % at 20 µM; 520 tested, 32% active; call rule not given here;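 also: 0% = enzyme with substrate plus DMSO and 100% = substrate without enzyme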
NadD conf: NadD (S. aureus) inhibition, single concentration confirmation; 2,000 tested, 13% active; AID 624309; purified S. aureus NadD, colorimetric enzyme assay; inhibition, % at 20 µM; shares compounds with NadD inh; in the data active = inhibition mostly above about 42%, no sharp cut-off; inactive = mostly below about 42%
* marks the source's active call; other numbers are inactive results; / = no result shown. Rows were chosen to be rich in hits. Some 2.3% of all compounds tested hit in one or more screens of this group.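 The calls were made as follows, unless noted: active = inhibition of at least 30% at 20 µM; inactive = the rest.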

SMILES	SUMO1 PPI mod	Scp-1 inhibitor	DNMT1 inh	NadD inh	STEP block	LMPTP block	Scp-1 conf	MG interference	Scp1 DSF	DNMT1 inh conf	DNMT1 interf	NadD conf	others
Cc1ccc(S(=O)(=O)c2cc3c(=O)n4ccccc4nc3n(Cc3ccco3)c2=N)cc1	4	66*	69*	43*	5	25	14	5	/	1	-2	26
CC(C)CN1C(=O)c2ccc(NC(=O)c3cccs3)cc2C1=O	-6	-8	-4	-8	-2	0	/	/	/	/	/	/
c1ccc(-c2cc(-c3nn4c(-c5ccco5)nnc4s3)c3ccccc3n2)cc1	18	92*	55*	47*	8	3	43*	-1	7.3*	4	-3	15
COCCCNC(=O)CCN1N=C(c2ccccc2)CCC1=O	1	-4	3	-4	0	-1	/	/	/	/	/	/
O=C(/C=C/c1ccc(Cl)cc1)NC(=S)Nc1ccc(C(=O)O)cc1	-7	96*	2	4	92*	67*	88*	-8	-2	/	/	/	STEP conf=50*
CC1(C)NC(=O)N(CCCCOc2cccc(C(F)(F)F)c2)C1=O	1	-4	-6	-2	1	-2	-4	-8	/	/	/	/
Cc1ccc(OCc2ccc(C(=O)O)o2)cc1C	-5	30	2	-3	2	-3	/	/	/	/	/	/
O=C1Cc2ccccc2C(=O)N1	20	/	/	4	/	12	/	/	/	/	/	/
O=C(O)c1ccc(/C=N/NC(=O)c2cc(-c3ccc4c5c(cccc35)CC4)n[nH]2)cc1	15	76*	1	28*	52*	5	67*	-14	-49	/	/	34	STEP conf=-9
COC(=O)c1c(NC(=O)COC(=O)c2ccc(NC(=O)CC#N)cc2)sc2c1CCCCC2	71*	76*	103*	82*	10	74*	71*	-10	14*	27	-3	25	Beacon interf DR=>99
O=C(N/N=C/c1cn(-c2cccs2)nc1-c1ccccc1)c1ccccc1O	18	72*	-18	34*	0	4	27	-24	/	/	/	19
COc1cccc(N2[C@@H](CC(=O)O)c3cc(C(F)(F)F)ccc3S2(=O)=O)c1	9	104*	15	49*	-2	0	69*	-19	3	/	/	52*
CCc1nnc(NC(=O)c2cc(-c3ccco3)nc3ccccc23)s1	51*	65*	92*	81*	10	45	45*	-15	8.5*	23	-1	44
CCC(=O)Nc1nnc(Sc2ccc(N(C)C)cc2)s1	0	14	13	2	23	0	/	/	/	/	/	/
CCc1ccc(C(=O)NCc2ccc(Cl)cc2)cc1	-2	-7	0	3	0	-1	/	/	/	/	/	/
